# Assay results pooled from the literature.
# Cell line: HL-60
# Effect on: cell growth or viability
SMILES,technique,time,notes,IC50 [nM]
CCn1c(-c2nnc(NC(=O)c3cc4c([nH]c5ccccc54)c(-c4ccc(OC)cc4)n3)s2)cc2ccccc21,MTT,72 h,,46200
CCCON(Cc1ccc(C(=O)NO)cc1)C(=O)Nc1ccccc1,ATP luminescence,72 h,,1690
COc1ccc(C(=O)CC(=O)c2ccc(C(C)(C)C)cc2)cc1,,,dark,~30000
Nc1ncc(-c2cnn(C3CCNCC3)c2)cc1-c1nnc(CC2CC2)o1,trypan blue,72 h,,678
Cn1c(-c2nnc(NC(=O)c3cc4c([nH]c5ccccc54)c(-c4ccc(F)cc4)n3)s2)cc2ccccc21,MTT,72 h,,37200
COc1cc([C@@H]2c3cc4c(cc3[C@@H](O[C@@H]3O[C@@H]5CO[C@@H](C)O[C@H]5[C@H](O)[C@H]3O)[C@H]3COC(=O)[C@H]23)OCO4)cc(OC)c1O,MTT,48 h,,310
CC(C)[C@H](N)C(=O)N1CCC[C@H]1B(O)O,ATP luminescence,48 h,,115
COc1cc(Nc2nccc(-c3cnn4nc(OC)ccc34)n2)cc(C(F)(F)F)c1,ATP luminescence,,,210
COc1ccc(-c2nc(C(=O)Nc3nnc(-c4cc5ccccc5[nH]4)s3)cc3c2[nH]c2ccccc23)cc1,MTT,72 h,,3830
CN1c2ccccc2C(=O)N2[C@H](C(=O)Nc3ccc(/C=C/C(=O)NO)cc3)Cc3c([nH]c4ccccc34)[C@@H]12,,,,630
N[C@@H](CC(=O)N1CCN(C(c2ccc(F)cc2)c2ccc(F)cc2)CC1)C(=O)N1Cc2ccccc2C1,ATP luminescence,48 h,,2710
COc1cc(/C=C/C(=O)CC(=O)/C=C/c2ccc(O)c(OC)c2)ccc1O,resazurin,72 h,dark,4100
